Hits are enriched below; roughly 3.3% of the tested compounds scored in any of these assays.
SENP1 inh: blocks the human SENP1 SUMO protease catalytic domain; Q9P0U3; recombinant SENP1 catalytic domain, CyPet-SUMO1-YPet FRET cleavage; inhibition, % at 10 µM; 360,000 compounds, 0.21% hits; AID 624204;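 active = inhibition at least 30% at 10 µM, raw YFP signal under a set limit, fluorescence ratio 0.5 to 1.5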;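 also: 0% = enzyme with DMSO and 100% = no enzyme wells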
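Material – human SENP1 catalytic domain · Input – SENP1 enzyme, 20 pM final · Compound dosing – single concentration of 10 µM compound, 0.5% DMSO final · Timing – enzyme reaction for 50 min at room temperature, dark · Measured by – FRET fluorescence in CFP and YFP emission channels · Control set – no-enzyme wells low, DMSO-plus-enzyme wells high control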
SENP6 block: SENP6 protease inhibition; Q9GZR1; Recombinant SENP6 catalytic domain, aminoluciferin luminescence; inhibition, % at 10 µM; 330,000 compounds, 1.8% hits; AID 2599;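 active = inhibition above about 50% at the single tested dose, limit read from the data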;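 also: plate controls were DMSO wells with enzyme for no effect and DMSO wells lacking enzyme for full effect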
Target sequence (Q9GZR1 628-1112 limits assumed): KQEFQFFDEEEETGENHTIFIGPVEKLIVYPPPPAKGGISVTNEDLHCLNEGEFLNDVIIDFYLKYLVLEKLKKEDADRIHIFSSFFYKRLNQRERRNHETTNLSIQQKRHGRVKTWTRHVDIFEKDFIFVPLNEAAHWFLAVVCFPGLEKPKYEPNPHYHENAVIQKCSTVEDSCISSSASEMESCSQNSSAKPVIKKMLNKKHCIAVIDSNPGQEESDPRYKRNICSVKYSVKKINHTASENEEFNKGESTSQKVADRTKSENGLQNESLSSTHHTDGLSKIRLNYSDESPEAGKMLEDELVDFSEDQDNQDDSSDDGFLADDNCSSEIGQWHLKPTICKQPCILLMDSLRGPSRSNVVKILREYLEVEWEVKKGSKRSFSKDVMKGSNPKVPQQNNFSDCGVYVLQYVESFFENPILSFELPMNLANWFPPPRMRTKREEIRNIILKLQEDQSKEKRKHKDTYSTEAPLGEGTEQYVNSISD
CendR NRP1 mod: alters CendR peptide binding to human NRP-1; FAM-RPARPAR peptide binding to NRP-1, fluorescence polarization; inhibition, % at 25 µM; 360,000 compounds, 0.85% hits; AID 602438;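 active = inhibition or corrected inhibition above about 18%, plus a signal ratio from 0.5 to 1.5, limit read from the data, passing the limit was not always enough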
SENP8 block-1: blocks the human protease SENP8; Q96LD8; 330,000 compounds, 1.2% hits; AID 2540; purified SENP8, Z-RLRGG-aminoluciferin cleavage, luminescence; inhibition, % at 10 µM; in the data active = inhibition above about 50%
SENP7 inh: SENP7 protease inhibition; recombinant SENP7, Z-RLRGG-aminoluciferin luminescence, 40 min; inhibition, % at 5 µM; 330,000 compounds, 1.5% hits; Q9BQF6;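 active = inhibition above about 50% at the single test dose, limit read from the data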;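 also: plate controls were DMSO with enzyme for no effect and no enzyme buffer wells for full effect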
SENP8 block-2: blocks human SENP8 cleavage of Nedd8 substrate; inhibition, % at 20 µM; AID 602440; 360,000 compounds, 0.64% hits; recombinant SENP8, Nedd8 substrate fluorescence; in the data active = inhibition mostly above about 40%, no sharp cut-off; inactive = mostly below about 27%
Active calls of the source: *.

What do the screens show for `CC(C)NC(=O)/C(C#N)=C/c1ccc(N(C)C)o1`?
SENP1 inh: -45; SENP6 block: -7; CendR NRP1 mod: -151; SENP8 block-1: 0; SENP7 inh: -8; SENP8 block-2: 40*

Results for CC(C)(C)OC(=O)NCCCC[C@H](NC(=O)c1[nH]cnc1C(=O)Nc1ccccc1)C(=O)OC(C)(C)C ?
SENP1 inh: 0; SENP6 block: 0; CendR NRP1 mod: 21*; SENP8 block-1: 3; SENP7 inh: -11; SENP8 block-2: 17

Results for CCN1/C(=C/c2ccc3cc(C)cc(C)c3[n+]2CC)Sc2cc(C)ccc21 ?
SENP1 inh: 74; CendR NRP1 mod: -221; SENP8 block-2: 23*

What do the screens show for `COc1ccc(-c2cn(Cc3ccc4c(c3)C(=O)c3ccccc3C4=O)nn2)cc1`?
SENP1 inh: -1; SENP6 block: 1; CendR NRP1 mod: 2; SENP8 block-1: -7; SENP7 inh: 11; SENP8 block-2: 16

What do the screens show for `COc1ccc(C(=O)Cn2nc(CNc3ccc(Br)cc3)[n+]3c2CCCCC3)cc1`?
SENP1 inh: 1; SENP6 block: 12; CendR NRP1 mod: 1; SENP8 block-1: 0; SENP7 inh: 11; SENP8 block-2: 24

What do the screens show for `CC1=C(C(=O)N(C(C)C)C(C)C)CC(CC(=O)NC2CCCC2)C(=O)N1CCC1=CCCCC1` (stereo unspecified)?
SENP1 inh: -1; CendR NRP1 mod: 7; SENP8 block-2: 15

How did Nc1[nH]n2c(=O)c3c(nc2c1N=Nc1ccccc1)CCCC3 do in these assays?
SENP1 inh: 4; SENP6 block: 6; CendR NRP1 mod: -1; SENP8 block-1: 3; SENP7 inh: -4; SENP8 block-2: 53*

Results for CC(=O)Nc1ccc(S(=O)(=O)NCCC(=O)NCCCc2ccccc2)cc1 ?
SENP1 inh: 0; SENP6 block: -8; CendR NRP1 mod: 22*; SENP8 block-1: 2; SENP7 inh: 2; SENP8 block-2: 5

What do the screens show for `Cc1ccccc1NC(=O)CCC(=O)N/N=C/c1cccnc1`?
SENP1 inh: 1; SENP6 block: 8; CendR NRP1 mod: 22*; SENP8 block-1: -4; SENP7 inh: 7; SENP8 block-2: -3

What do the screens show for `CCC(C(=O)Nc1c(C)cccc1C)n1c(-c2ccc(-c3ccccc3)cc2)nc2ccccc21` (stereo unspecified)?
SENP1 inh: 2; CendR NRP1 mod: 12; SENP8 block-2: -370

Results for COc1ccc(N2CCN(C(=O)c3ccc(NS(=O)(=O)c4ccc(F)c(F)c4)cc3)CC2)cc1 ?
SENP1 inh: 2; SENP6 block: 31; CendR NRP1 mod: 51*; SENP8 block-1: 5; SENP7 inh: 22; SENP8 block-2: 10

How did CCOc1cccc(CNc2ccc(O)cc2)c1OCc1ccc(Cl)cc1Cl do in these assays?
SENP1 inh: 2; SENP6 block: 1; CendR NRP1 mod: 14; SENP8 block-1: 3; SENP7 inh: 8; SENP8 block-2: 69*

Results for Cc1ccc(S(=O)(=O)N2C3CCCCC3O[C@H]2CC(=O)OCc2ccccc2)cc1 (stereo partly specified) ?
SENP1 inh: 2; CendR NRP1 mod: 10; SENP8 block-2: 13

Results for O=C(COc1ccccc1)Nc1cccc2nsnc12 ?
SENP1 inh: -18; SENP6 block: 23; CendR NRP1 mod: 4; SENP8 block-1: -3; SENP7 inh: 10; SENP8 block-2: inactive

What do the screens show for `COC(=O)[C@@]12C[C@@H](CC(=O)NCc3ccccc3)C(=O)N(Cc3ccc4c(c3)OCO4)C1=CCC(C)(C)C2`?
SENP1 inh: 2; CendR NRP1 mod: 9; SENP8 block-2: 15

How did Cc1ccc(C)c(NC(=S)NCCCN2CCOCC2)c1 do in these assays?
SENP1 inh: -1; SENP6 block: -8; CendR NRP1 mod: -5; SENP8 block-1: -1; SENP7 inh: -5; SENP8 block-2: 3

How did COc1ccc(CCCNC(=O)C2(C)Cc3c(-c4cccc(C(N)=O)c4)ccnc3O2)cc1 (stereo unspecified) do in these assays?
SENP1 inh: -2; CendR NRP1 mod: -1; SENP8 block-2: 13

Results for Cc1cnc2c(c1)C(=O)c1ccccc1-2 ?
SENP1 inh: -1; SENP6 block: -14; CendR NRP1 mod: -8; SENP8 block-1: -4; SENP7 inh: 2; SENP8 block-2: 18

How did Cc1ccc(S(=O)(=O)Nc2cc(-c3nn(C)c(=O)c4ccccc34)ccc2N2CCOCC2)cc1 do in these assays?
SENP1 inh: 0; SENP6 block: 4; CendR NRP1 mod: -11; SENP8 block-1: -1; SENP7 inh: 0; SENP8 block-2: -93

What do the screens show for `CCCCc1ccc(S(=O)(=O)NC2CCS(=O)(=O)C2)cc1` (stereo unspecified)?
SENP1 inh: 1; SENP6 block: 0; CendR NRP1 mod: 3; SENP8 block-1: 6; SENP7 inh: 5; SENP8 block-2: 8

Results for O=C1NN(c2ccccc2)C(=O)/C1=C\c1cccc(OC(=O)c2cccs2)c1 ?
SENP1 inh: -8; SENP6 block: 12; CendR NRP1 mod: -48; SENP8 block-1: 29; SENP7 inh: 5; SENP8 block-2: 44*

Results for CCC1CCCCN1CCCNC(=O)C1CCCN(S(=O)(=O)N2CC(C)CC(C)C2)C1 (stereo unspecified) ?
SENP1 inh: -1; SENP6 block: 9; CendR NRP1 mod: 27*; SENP8 block-1: 2; SENP7 inh: 6; SENP8 block-2: 17

What do the screens show for `O=C(NCCc1ccc(O)cc1)c1ccc(Cl)cc1`?
SENP1 inh: -1; SENP6 block: -8; CendR NRP1 mod: 24*; SENP8 block-1: -2; SENP7 inh: 4; SENP8 block-2: 14

How did CCCc1ccc(C(=O)NNC(=O)c2ccc(Br)cc2)cc1 do in these assays?
SENP1 inh: 1; SENP6 block: -8; CendR NRP1 mod: 6; SENP8 block-1: 8; SENP7 inh: 2; SENP8 block-2: 18

Results for COc1ccc(CN2C(=O)c3ccccc3C2=O)cc1C(=O)Nc1ccccc1N1CCOCC1 ?
SENP1 inh: 1; SENP6 block: -12; CendR NRP1 mod: 32*; SENP8 block-1: -6; SENP7 inh: -5; SENP8 block-2: 11

What do the screens show for `COc1ccc(N=Cc2cc(Cc3ccccc3Cl)cc([N+](=O)[O-])c2O)cc1OC`?
SENP1 inh: 10; SENP6 block: 45; CendR NRP1 mod: -79; SENP8 block-1: 22; SENP7 inh: 10; SENP8 block-2: 31

What do the screens show for `CC[n+]1c(/C=C/c2ccc(N(C)C)cc2)ccc2ccccc21`?
SENP1 inh: 13; CendR NRP1 mod: -42; SENP8 block-2: 47*

How did COc1ccc(N2CCN(C(=O)c3ccc(C)c(Cl)c3)CC2)cc1 do in these assays?
SENP1 inh: 5; SENP6 block: 9; CendR NRP1 mod: 1; SENP8 block-1: 5; SENP7 inh: 0; SENP8 block-2: 40*

Results for CC1Cn2c(nnc2-c2cc3ccccc3cc2O)S1 (stereo unspecified) ?
SENP1 inh: -15; SENP6 block: -1; CendR NRP1 mod: 26*; SENP8 block-1: 3; SENP7 inh: 1; SENP8 block-2: -111
